Screens: PubChem, The Scripps Research Institute Molecular Screening Center
NPY-Y2 PAM-ag: potentiates or activates human NPY-Y2 receptor; P49146; cells expressing NPY-Y2, potentiator/agonist read-out; activation, % at 3.6 µM; actives 0.45% (n = 220,000); AID 1359; in the data active means activation above about 27%;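 further: cells stimulated with NPY near EC25 plus isoproterenol at EC100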
Target sequence (P49146 whole entry, looked up): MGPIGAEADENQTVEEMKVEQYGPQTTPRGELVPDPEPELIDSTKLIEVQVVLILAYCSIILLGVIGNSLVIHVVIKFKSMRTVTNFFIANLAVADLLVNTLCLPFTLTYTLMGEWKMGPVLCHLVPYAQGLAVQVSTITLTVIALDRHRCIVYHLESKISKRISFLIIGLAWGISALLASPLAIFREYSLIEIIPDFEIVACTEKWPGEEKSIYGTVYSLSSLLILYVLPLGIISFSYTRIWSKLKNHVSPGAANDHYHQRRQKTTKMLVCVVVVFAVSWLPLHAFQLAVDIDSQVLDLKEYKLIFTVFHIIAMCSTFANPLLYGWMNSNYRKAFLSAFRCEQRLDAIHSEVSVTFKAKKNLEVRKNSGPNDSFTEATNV
NPY-Y1 PAM-ag: potentiates or activates human NPY-Y1 receptor. P25929. NPY-Y1 expressing cells, potentiator/agonist activation. activation, % at 3.6 µM. actives 0.37% (n = 220,000); in the data active means activation above about 33%, passing the limit was not always enough;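 further: cells stimulated with NPY at EC10 then isoproterenol at EC100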
Target sequence (P25929 whole entry, looked up): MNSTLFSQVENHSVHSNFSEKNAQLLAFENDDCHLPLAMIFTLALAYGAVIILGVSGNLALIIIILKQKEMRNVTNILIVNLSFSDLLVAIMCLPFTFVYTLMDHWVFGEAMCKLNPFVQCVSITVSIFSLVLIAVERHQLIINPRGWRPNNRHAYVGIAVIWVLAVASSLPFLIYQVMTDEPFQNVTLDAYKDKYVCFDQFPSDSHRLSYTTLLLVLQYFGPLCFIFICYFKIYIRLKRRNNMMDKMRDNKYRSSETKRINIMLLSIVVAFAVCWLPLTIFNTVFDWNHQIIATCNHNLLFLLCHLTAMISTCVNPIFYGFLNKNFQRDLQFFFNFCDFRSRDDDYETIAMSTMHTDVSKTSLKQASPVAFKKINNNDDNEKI
NPY-Y2 antag: blocks the human neuropeptide Y Y2 receptor | actives 0.99% (n = 140,000) | NPY-Y2 expressing cells, antagonist mode | inhibition, % at 2.7 µM | AID 793
NPY-Y1 antag: blocks the human neuropeptide Y Y1 receptor; P25929; HEK293-CNG Y1 cells, membrane potential fluorescence; NPY at EC95, then isoproterenol; inhibition, % at 3.6 µM; actives 1% (n = 200,000);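 active means inhibition above the campaign mean inhibition of all tested compounds plus 3 SD, cut at about 20% in these data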
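Benchmarks – high control isoproterenol alone, low control NPY with isoproterenol · Material – HEK293 Y1/CNG channel cell line · Times – dye 3 h, compound 60 min room temperature, stimulation 45 min · Probe or stimulus – NPY (25 nM), isoproterenol (1 µM), Ro 20-1724 (25 µM) · Evaluation – % inhibition of NPY effect · Signal – fluorescence, membrane potential probe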
NPY-Y1 ant conf: human NPY-Y1 antagonism, confirmation | shares compounds with NPY-Y1 antag | inhibition, % at 3.6 µM | HEK293-CNG NPY-Y1, membrane potential fluorescence, cAMP; NPY challenge against isoproterenol-raised cAMP | actives 21% (n = 1,200); in the data active means inhibition above about 20%
NPY2 antag ctr: antagonizes human NPY-Y2, counter-screen to NPY-Y1 antagonists; shares compounds with NPY-Y1 antag; HEK293 NPY-Y2 CNG membrane potential fluorescence, antagonism; cells given NPY, then isoproterenol; inhibition, % at 3.6 µM; actives 28% (n = 1,200)
Of the large screens only hits and unclear results are named; the others gave an inactive call (follow-up assays come after a bar, where shown); ! = a repeat was not active. Hits are enriched below; roughly 1.8% of the tested compounds scored in any of these assays. Unless noted, no stated cut-off is given here; in the data, active means inhibition above about 17%; inactive means the rest.

Cc1cc(C)c2c(CN3CCN(C/C=C/c4ccccc4)CC3)cc(=O)oc2c1	NPY-Y1 antag 25 | NPY-Y1 ant conf inactive | NPY2 antag ctr 18
CNC(=S)Nc1ccc(C(N)=O)cc1	none (no result: NPY-Y2 antag)
Clc1ccc(-n2cccc2CN2CCc3c([nH]c4ccccc34)C2c2ccccn2)nc1 (stereo unspecified)	NPY-Y1 antag 26 (no result: NPY-Y2 antag) | NPY-Y1 ant conf inactive | NPY2 antag ctr inactive
OC(COc1ccc2c(c1)OCO2)CN1CCN(c2ccc(F)cc2)CC1 (stereo unspecified)	none (no result: NPY-Y2 antag)
S=c1[nH]nc(-c2cc(-c3ccsc3)n[nH]2)n1-c1cccc2ccccc12	none (no result: NPY-Y2 antag)
COc1ccc(N(C)S(=O)(=O)c2ccc(Cl)c(C(=O)NCCc3ccc(Cl)cc3)c2)cc1	NPY-Y1 antag 29.4 (no result: NPY-Y2 antag) | NPY-Y1 ant conf inactive | NPY2 antag ctr inactive
Cc1cc(=O)oc2cc(OCc3nnc(-c4ccccc4Br)o3)ccc12	NPY-Y1 antag 26 | NPY-Y1 ant conf inactive | NPY2 antag ctr inactive
NS(=O)(=O)c1ccc(NC(=O)COC(=O)COc2cccc(C(F)(F)F)c2)cc1	none (no result: NPY-Y2 antag, NPY-Y1 antag)
c1ccc(-n2cc(CN3CCCC(CN4CCCC4)C3)c(-c3ccc4c(c3)OCO4)n2)cc1 (stereo unspecified)	NPY-Y1 antag 32 (no result: NPY-Y2 antag) | NPY-Y1 ant conf inactive | NPY2 antag ctr 27
NC(=O)CSc1nnc(-c2cccs2)n1Cc1ccco1	none (no result: NPY-Y2 antag, NPY-Y1 antag)
COc1cc(OC)cc(C(=O)N/N=C/c2ccc(OC)c(COc3ccc(F)cc3)c2)c1	NPY-Y1 antag 61 | NPY-Y1 ant conf inactive | NPY2 antag ctr 31
Cc1nnc(SC2CC(=O)N(c3ccccc3)C2=O)s1 (stereo unspecified)	none
Clc1ccc(C[n+]2cc(-c3ccccc3)n3c2CCCCC3)c(Cl)c1	NPY-Y1 antag 50 (no result: NPY-Y2 antag) | NPY-Y1 ant conf 33 | NPY2 antag ctr 22
COc1ccc2nc(SC(C(=O)c3ccccc3)c3ccccc3)nc(C)c2c1 (stereo unspecified)	NPY-Y1 antag 40 | NPY-Y1 ant conf 27 | NPY2 antag ctr 35
Cc1c(Cl)c(C(=O)N2CCCC2)nn1C	none
Cc1cc(C)n(C(=O)C2CCCN2S(=O)(=O)c2ccc(Cl)cc2)n1 (stereo unspecified)	NPY-Y1 antag 25 | NPY-Y1 ant conf inactive | NPY2 antag ctr inactive
Cc1cccc(Oc2sc(C(=O)c3ccccc3)c(N)c2C#N)c1C	NPY-Y1 antag 24 | NPY-Y1 ant conf inactive | NPY2 antag ctr inactive
COc1cccc(NC(=O)COC(=O)c2c3c(nc4ccccc24)CCC(C)C3)c1 (stereo unspecified)	NPY-Y1 antag 31 | NPY-Y1 ant conf inactive | NPY2 antag ctr inactive
CCCCNC(=O)c1onc(CSc2ccc(Cl)cc2)c1C(=O)O	NPY-Y1 antag 21 | NPY-Y1 ant conf 23 | NPY2 antag ctr inactive
Cc1cc(NC(=O)/C=C/c2ccccc2)c(C(C)C)cc1O	NPY-Y1 antag 28 (no result: NPY-Y2 antag) | NPY-Y1 ant conf 25 | NPY2 antag ctr 24
Cc1nc(NCCc2ccc(F)cc2)c(C#N)c(C)c1[N+](=O)[O-]	none
C=C(C)C(=O)Nc1cccnc1Oc1ccc(F)cc1F	none (no result: NPY-Y2 antag, NPY-Y1 antag)
Brc1ccc(C2=Nn3c(nnc3-c3n[nH]c4c3CCC4)SC2)cc1	NPY-Y1 antag 21.9 | NPY-Y1 ant conf inactive | NPY2 antag ctr 20.5
CCN1CCN(CCOc2cccc(Oc3ccccc3)c2)CC1	none (no result: NPY-Y2 antag)
COC(=O)c1sccc1NC(=O)CSc1cccc(Cl)c1Cl	NPY-Y1 antag 24 | NPY-Y1 ant conf inactive | NPY2 antag ctr inactive
Cc1nc(NCc2ccccn2)c2c3c(sc2n1)CCCC3	NPY-Y1 antag 45.8 (no result: NPY-Y2 antag) | NPY-Y1 ant conf inactive | NPY2 antag ctr inactive
COc1cccc(NC(=O)CN2CCN(c3ccccc3F)CC2)c1	NPY-Y1 antag 22 | NPY-Y1 ant conf inactive | NPY2 antag ctr inactive
COc1cccc(C2=NN(C(=O)c3ccc(C)o3)C(O)(C(F)(F)F)C2)c1 (stereo unspecified)	NPY-Y1 antag 31 (no result: NPY-Y2 antag) | NPY-Y1 ant conf inactive | NPY2 antag ctr inactive
Cc1oc2c(c1C(=O)c1ccc(Cl)cc1)C(=O)C(=O)c1ccccc1-2	NPY-Y1 antag 26 | NPY-Y1 ant conf inactive | NPY2 antag ctr inactive
COc1cccc(-n2nnc3c(=O)n(Cc4ccccc4F)cnc32)c1	NPY-Y1 antag 30.2 | NPY-Y1 ant conf inactive | NPY2 antag ctr inactive
Cc1nc2nc(SCC(=O)O)nn2c(C)c1Cc1ccccc1Cl	NPY-Y1 antag 23 (no result: NPY-Y2 antag) | NPY-Y1 ant conf inactive | NPY2 antag ctr inactive
O=C1NC(=O)C(CC(=O)N(Cc2ccco2)C2(C(=O)NC3CCCC3)CCCCC2)N1 (stereo unspecified)	none
CN1CCN(C(=O)c2ccccc2-c2nc(-c3ccccc3)no2)CC1	NPY-Y1 antag 28 | NPY-Y1 ant conf inactive | NPY2 antag ctr inactive
CCc1sc(C(=O)Nc2cc(Cl)ccc2N2CCCCC2)cc1C	NPY-Y1 antag 21 | NPY-Y1 ant conf inactive | NPY2 antag ctr inactive
CCn1nc(CC(=O)Nc2nnc(CC(=O)N3CCCC3)s2)c2ccccc2c1=O	NPY-Y1 antag 20 | NPY-Y1 ant conf inactive | NPY2 antag ctr inactive
CC1CCN(c2nc(-c3cccnc3)nc3scc(-c4ccccc4)c23)CC1	none
COc1ccc(CC(=O)N2CCN(C(=O)Cc3ccc(OC)cc3)CC2)cc1	none
Cc1cc2ncn(C(=O)c3c(-c4c(Cl)cccc4Cl)noc3C)c2cc1C	none
Cc1nc(N2CCN(Cc3ccc(Cl)cc3)CC2)c2oc3ccccc3c2n1	none (no result: NPY-Y2 antag, NPY-Y1 antag)
CCCCSc1cc(C)nc(N)n1	none (no result: NPY-Y2 antag, NPY-Y1 antag)
CC1CCC(C(C)C)C(OC(=O)C[n+]2cc(-c3ccc(Cl)cc3)n3c2CCCCC3)C1 (stereo unspecified)	NPY-Y1 antag 80 (no result: NPY-Y2 antag) | NPY-Y1 ant conf 45 | NPY2 antag ctr 39
C=CCNC(=O)c1onc(CSc2ccc(Cl)cc2)c1C(=O)O	NPY-Y1 antag 22 | NPY-Y1 ant conf inactive | NPY2 antag ctr inactive
CCOC(=O)c1c(C)[nH]c(C(=O)OCC(=O)NC(C)(C)C)c1C	none (no result: NPY-Y2 antag)
Cc1ccc(NC(=O)c2cc(N3CCOCC3)nc3ccccc23)cc1	none
COCCN=c1scc(-c2ccco2)n1/N=C/c1ccc(O)c(O)c1O	none (no result: NPY-Y2 antag)
N[C@@H](Cc1cc(I)c(Oc2ccc(O)c(I)c2)c(I)c1)C(=O)O	NPY-Y1 antag 58.8! | NPY-Y1 ant conf inactive | NPY2 antag ctr inactive
COc1ccc(C(c2c(C)n(C)n(-c3ccccc3)c2=O)c2c(C)n(C)n(-c3ccccc3)c2=O)cc1O	NPY-Y1 antag 56.5 (no result: NPY-Y2 antag) | NPY-Y1 ant conf inactive | NPY2 antag ctr inactive
CC(=O)Nc1nn(C)c2nc(C)cc(C)c12	none (no result: NPY-Y2 antag)
Cc1ccc(NCCCCO)cc1C	none (no result: NPY-Y2 antag)
CCOC(=O)C1(Cc2cccc(OC)c2)CCN(Cc2ccc3c(c2)OCCO3)CC1	none (no result: NPY-Y2 antag)
